Measurements pooled from the literature.
Each line is one published result; the experiments were not run side by side.
Target: Serine/threonine-protein kinase ULK2 (ULK2, Homo sapiens, UniProt Q8IYT8)
Sequence (Q8IYT8 1-1036, as in one of the studies): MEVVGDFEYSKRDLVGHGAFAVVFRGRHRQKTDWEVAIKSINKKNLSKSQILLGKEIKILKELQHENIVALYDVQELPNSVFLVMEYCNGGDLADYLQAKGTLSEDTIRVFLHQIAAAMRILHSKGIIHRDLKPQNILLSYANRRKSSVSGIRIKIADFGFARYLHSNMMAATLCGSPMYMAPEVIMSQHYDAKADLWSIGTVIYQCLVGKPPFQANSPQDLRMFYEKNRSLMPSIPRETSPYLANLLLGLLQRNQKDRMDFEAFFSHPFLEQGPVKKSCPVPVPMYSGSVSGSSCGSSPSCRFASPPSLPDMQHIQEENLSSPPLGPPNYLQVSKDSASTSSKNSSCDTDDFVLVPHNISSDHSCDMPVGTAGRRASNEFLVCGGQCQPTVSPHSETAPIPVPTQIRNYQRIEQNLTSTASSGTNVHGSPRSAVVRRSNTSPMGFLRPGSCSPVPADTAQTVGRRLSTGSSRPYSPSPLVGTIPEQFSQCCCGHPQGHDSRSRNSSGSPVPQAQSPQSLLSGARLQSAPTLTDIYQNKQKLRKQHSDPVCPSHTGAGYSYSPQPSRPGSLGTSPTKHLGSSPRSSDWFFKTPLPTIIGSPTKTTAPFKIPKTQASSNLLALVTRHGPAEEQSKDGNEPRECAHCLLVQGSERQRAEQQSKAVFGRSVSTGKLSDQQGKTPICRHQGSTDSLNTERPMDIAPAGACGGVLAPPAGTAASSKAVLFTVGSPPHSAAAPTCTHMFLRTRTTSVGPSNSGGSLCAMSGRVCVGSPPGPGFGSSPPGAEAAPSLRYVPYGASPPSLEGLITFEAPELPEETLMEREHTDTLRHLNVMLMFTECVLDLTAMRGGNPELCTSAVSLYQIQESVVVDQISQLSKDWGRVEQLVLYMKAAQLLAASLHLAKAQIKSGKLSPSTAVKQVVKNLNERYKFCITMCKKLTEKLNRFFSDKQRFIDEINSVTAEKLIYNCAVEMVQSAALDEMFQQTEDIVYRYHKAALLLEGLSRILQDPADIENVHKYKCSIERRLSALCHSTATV

| Compound | test | system | conditions | measurement | result |
| --- | --- | --- | --- | --- | --- |
| O=C(NCc1ncc(C(F)(F)F)cc1Cl)c1ccc2c(c1)C1(CCS(=O)(=O)CC1)[C@H](C1CC1)N2S(=O)(=O)c1ccc(F)cc1 | cell-free assay, competition with immobilised ligand | – | 1 µM | remaining binding | 58% |
| CCCOc1ccc(OC)c(F)c1C(=O)c1ccc(C(=O)N[C@@H]2CNC[C@H]2NC(=O)c2ccc3[nH]ncc3c2)cc1 | enzyme activity, inhibitor | – | 10 µM | remaining activity | 101% |
| CC(C)(O)[C@H]1CC[C@H](Nc2ccc3ncc(-c4cccc(C(F)(F)F)c4)n3n2)CC1 | enzyme activity, inhibitor | – | 1 µM | remaining activity | 97.9% |
| CCCS(=O)(=O)Nc1ccc(F)c(C(=O)c2c[nH]c3ncc(-c4ccc(Cl)cc4)cc23)c1F | enzyme activity, inhibitor | – | 1 µM | inhibition | < 10% |
| COc1cc(Cl)c(C(=O)N[C@@H](CN[C@H]2CC[C@@H](N)CC2)Cc2ccc(C#N)cc2)cc1-c1ccc(CN[C@H](C)c2ccc(C)cc2)o1 | enzyme activity, inhibitor | – | 1 µM | remaining activity | 94% |
| CN(C(=O)c1ccccc1)c1cc(N(C)c2ccc3c(c2)CCc2ccc(C(=O)NCCN4CCOCC4)cc2C3=O)ccc1F | cell-free assay, competition with immobilised ligand | – | 1 µM | remaining binding | 100% |
| COc1cc(Nc2cnc(C#N)c(O[C@H](C)CN(C)C)n2)ncc1-c1cnn(C)c1 | enzyme activity, inhibitor, radiometric | – | 1 µM | remaining activity | 42% |
| CS(=O)(=O)Nc1cccc(-c2csc(NC(=O)CSc3nc4nccnc4c(=O)n3CCc3ccccc3)n2)c1 | enzyme activity, inhibitor | – | 10 µM | inhibition | -2% |
| C[S+]([O-])c1ccc(-c2nc(-c3ccncc3)c(-c3ccc(F)cc3)[nH]2)cc1 (stereo not shown) | cell-free assay | – | 0.5 µM | remaining signal | 83.5% |
| Cc1ccc(C(=O)Nc2ccc(CN3CCN(C)CC3)c(C(F)(F)F)c2)cc1C#Cc1cnc2cccnn12 | enzyme activity, inhibitor | – | 23.5 nM | remaining activity | 94% |
| C[C@@H](c1cccc(C#N)c1)n1cc(Cl)cc(C(N)=O)c1=N | cell-free assay, competition with immobilised ligand | – | 1 µM | remaining binding | 89% |
| CCN1CCN(Cc2ccc(NC(=O)c3ccc(C)c(Oc4ccnc5[nH]ccc45)c3)cc2C(F)(F)F)CC1 | target engagement in cells, inhibitor, chemoproteomics | Huh-7 | 10 µM | inhibition | -13.4% |
| CC(=O)N1CCC(c2ccc(C(=O)NC3=NCCN3)cc2C(F)(F)F)CC1 | cell-free assay, competition with immobilised ligand | – | 1 µM | remaining binding | 82% |
| CCN(CC)c1ccc(C2=NNC(=O)CC2C)cc1[N+](=O)[O-] (stereo not shown) | enzyme activity, inhibitor | – | 10 µM | remaining activity | 97% |
| N#Cc1ccc(Nc2ccc3[nH]c(=O)[nH]c3c2)c(Cl)c1 | cell-free assay, competition with immobilised ligand | – | 1 µM | remaining binding | 99% |
| CN1CC(Oc2cnc(C#N)cc2-c2ccn3nc(NC(=O)C4CC4)cc3c2)C1 | enzyme activity, inhibitor | – | 1 µM | inhibition | 8% |
| O=C1NC(=O)c2cc(Nc3ccc(F)cc3)c(Nc3ccc(F)cc3)cc21 | cell-free assay | – | 0.5 µM | remaining signal | 84.7% |
| Cc1ccc(NC(=O)c2ccc(C)c(C(F)(F)F)c2)cc1C#Cc1nn(C2CCC(O)CC2)c2ncnc(N)c12 (stereo not shown) | cell-free assay | – | 10 µM | remaining signal | 100% |
| Cc1sc(C(=O)NC2COC2)cc1-n1cc(NC(=O)Nc2c(F)cccc2Cl)cn1 | enzyme activity, inhibitor | – | 10 µM | remaining activity | 74.9% |
| FC(F)(F)Oc1cccc(-c2cnc3ccc(-c4ccncc4)nn23)c1 | enzyme activity, inhibitor, radiometric | – | 5 µM | activity vs control | 95% |
| COc1cc2c(Nc3ccc(Br)cc3F)ncnc2cc1OCC1CCN(C)CC1 | cell-free assay | – | 0.5 µM | remaining signal | 108% |
| Nc1c(C(=O)NCc2ccc(C(=O)NCCCC3CCCCC3)cc2)cnn1-c1ccccc1 | cell-free assay, competition with immobilised ligand | – | 0.1 µM | remaining binding | 100% |
